This is an account of results in article PMC4301737 (Journal of molecular biology, 2009).

The target in experiment [1] is sperm-whale myoglobin (SWMb). The following applies: ref Springer et al.[23], cited from earlier work.
In the next experiment the target is HemAT-Bs. The following applies: ref Zhang et al.[22], cited from earlier work.
The subject of experiment [2] is BpeGReg. Briefly: Ligand binding kinetics and affinity of BpeGReg. Also on record: species or system Bordetella pertussis. The note with it: 25°C, 100 mM NaPi, pH 7.5. In a few lines:
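His-tagged protein purified by Co2+-affinity, used at 2–5 µM. O2 kon by flash photolysis at 436 or 414 nm with 64–1024 µM O2. O2 koff by stopped-flow at 436 nm, oxy protein mixed with 1 mM dithionite. CO kon by photolysis at 419 nm with 30–480 µM CO. CO koff: 3.5 µM CO-bound protein (20 µM CO) displaced by 500 µM NO at 423 nm. NO kon by photolysis at 435 nm with 15–60 µM NO. Rates taken from linear kobs-versus-ligand plots over ≥4 concentrations.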

Experiment [3] deals with BpeGReg. Briefly: Enzymatic diguanylate cyclase assay. Type of experiment: biochemical, Bordetella pertussis.

Each structure is given as a SMILES string. Read-outs that look alike come from different tables or passages of the source.

For `[C-]#[O+]` [CO, carbon-monoxide], the Kd in experiment [1] (read-out: CO Kd) was 0.037 µM; at HemAT-Bs (read-out: CO Kd) it was 0.2 µM. The results for the CO koff (in experiment [1]; in the experiment on HemAT-Bs; in the experiment on BpeGReg [2]) were 0.019 s⁻¹, 0.067 s⁻¹ and 0.056 s⁻¹, respectively.
`O=O` [O2, oxygen]: in the experiment with BpeGReg [3] (5 µM BpeGReg in air (Fe(II)O2) vs anaerobic (Fe(II)), 500 µM GTP, PDE-coupled), the “drop in activity in the absence of O2” value is listed as 13 fold. In the experiment with BpeGReg [3] (PDE-coupled assay), the “rate of O2-bound BpeGReg relative to unliganded ferrous form” value is given as 10 times. Further, the “initial rate of c-di-GMP production by O2-bound BpeGReg” value in the experiment on BpeGReg [3] (PDE-coupled assay, 500 µM GTP) came to 2.5 min⁻¹. In the experiment on BpeGReg [3] (compared to the unliganded, CO- and NO-bound forms, HPLC-MS and TLC), the “c-di-GMP production by liganded state of BpeGReg” value was “highest amount of c-di-GMP per mole of protein”. Further, the Kd in experiment [1] (read-out: O2 Kd) was 0.88 µM; on BpeGReg [2] (read-out: O2 Kd), 0.64 µM. For the same molecule, the values for the O2 koff (in experiment [1]; in the experiment with BpeGReg [2]) were 15 s⁻¹ and 4.5 s⁻¹, respectively.
As to `Nc1nc2c(ncn2[C@@H]2O[C@@H]3COP(=O)(O)O[C@H]4[C@@H](O)[C@H](n5cnc6c(=O)[nH]c(N)nc65)O[C@@H]4COP(=O)(O)O[C@H]3[C@H]2O)c(=O)[nH]1` [c-di-GMP, bis-(3’–5’)-cyclic diguanosine monophosphate], the “effect on BpeGReg-catalyzed reaction” value in the experiment on BpeGReg [3] (20 µM c-di-GMP added at start, 1 µM oxy-BpeGReg, 500 µM GTP) is given as “strongly inhibited”.

As a reminder, the Kd is the constant that tells how readily two partners part at equilibrium.
